We go through 48 sequences from the EternaBench riboswitch data.

The test system of this data set is MS2 coat protein. Kind of data set: apparent Kd, MS2 coat protein; higher = weaker binding; RNA-MaP array; FMN 200 µM where present. The gist of the method:
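Stalled E. coli RNA polymerase produced the designs on Illumina sequencing-chip clusters. SNAP-549-labelled MS2 coat protein was added from 0.7 or 1.5 nM, doubling to 3 µM, without and then with constant ligand, in 100 mM Tris-HCl pH 7.5, 80 mM KCl, 4 mM MgCl2, BSA, DTT, yeast tRNA and Tween-20. The apparent Kd is the median of filtered per-cluster fits of green signal normalised to red-channel RNA signal and control-cluster median Fmax.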

The mark [1] stands for this setting: designed as: OFF switch for flavin mononucleotide, no ligand.
Where [2] appears, read: ligand present: flavin mononucleotide, designed as: OFF switch for flavin mononucleotide.
Where [3] appears, read: designed as: ON switch for flavin mononucleotide, no ligand.
Where [4] appears, read: ligand present: flavin mononucleotide, designed as: ON switch for flavin mononucleotide.

One may read the apparent Kd as the concentration giving half-maximal binding under the conditions of the assay. “GGUACUCAAAGAGUACUUGGUCGAACAUGAGGAUCACCCAUGUAGGAUAUACAAAGCAAGAAGUAGUAGAAGGACAUGUGCAGC”: the “apparent Kd” value under setting [1] worked out at 12.9 nM and the “apparent Kd” value under setting [2] worked out at 16.2 nM.

In the case of “UAAACGUUCUAGAAGGUGCUUUUGUUAAACAAGCAAGGAUAUAGACAUGAGGAUCACCCAUGUCUUUAAGACAUCGACAUACUU”, the “apparent Kd” value under setting [1] was found to be 7.91 nM and the “apparent Kd” value under setting [2] came to 8.63 nM.

As for “UGUCGGAGCAGAGGAUAUUACAUGAGGAUCACCCAUGUAGGUACCAAUAGCUGGAAACAGCAAUGUAAGAAGGCUGCUCCGACA”, the “apparent Kd” value by setting is: under setting [1], 280 nM; under setting [2], 408 nM.

As to “UGAUACUAAGAGAAGGUUCAAACUACAUAUUACAUACAUGAGGAUCACCCAUGUUGGUGAAUAAGAAAGGAUAUUUUACUAUAU”, the “apparent Kd” value came to 25.7 nM under setting [1] and 21.6 nM under setting [2].

“GUCAGCUCGUGAGGAUAUAAAACACUGCUUCGGCAGUGUAUUAAGAUCACAUGAGGAUCACCCAUGUAGAAGGCACGAGCUGAU”: the “apparent Kd” value runs as follows: under setting [1], 5.05 nM; under setting [2], 6.38 nM.

“ACUUUAUUUGAGAAGGUGAAGUGGAAACAUGAGGAUCACCCAUGUAAUAGGAAGCCUAUUUUUAUCAAGGAUAUCAAAUAAAGA”: the “apparent Kd” value runs as follows: under setting [3], 7.89 nM; under setting [4], 7.86 nM.

Take “ACAUUGCGAGGAUAUACAUGAGGAUCACCCAUGUGGUGGCAGAUACGGUAGGGCUAGUGUAGAAGGUGUCAUGG”: the “apparent Kd” value under setting [1] stood at 528 nM and the “apparent Kd” value under setting [2] amounted to 435 nM.

Consider “AGAAACUACGAGAAGGACAUGUGGUCCUUCCAAAACAUGAGGAUCACCCAUGUAGGAUAUCGUAGUUUCAGGAUCGUGAGAUCA”, for which the “apparent Kd” value came out at 11.5 nM under setting [1] and 4.61 nM under setting [2].

As to “UAUGGUUAAGUCAGGAUAUGCUCAUAGAGGUCUGUGCAGAAGGGACAUGAGGAUCACCCAUGUAUGGUAGUGUU”, the “apparent Kd” value under setting [1] is 194 nM and the “apparent Kd” value under setting [2] came to 240 nM.

Regarding “GUGGUUGUCGUAGGAUAUGUAGGAUAUUCCUACAUGAGGAUCACCCAUGUUAGCAUGGAAGAAGGACAGAAGGACGAUGACCAG”, the “apparent Kd” value under setting [3] worked out at 904 nM and the “apparent Kd” value under setting [4] worked out at 15.1 nM.

Consider “CGAGGUGGAGUGAGGAUAUCGUGUUCGAAAGAACGUGAGAAGGCACAUGAGGAUCACCCAUGUGAUUCAGCUCG”, for which the “apparent Kd” value by setting is: under setting [1], 24.6 nM; under setting [2], 69.4 nM.

Turning to “AAAUAGUUACAGAAGGGCAUUUAUAAUUAUCAUUACUCUUACUAUGUUUGCAGGAUAUGUUUAACAUGAGGAUCACCCAUGUAC”, the “apparent Kd” value was 20.4 nM under setting [3] and 14.1 nM under setting [4].

For “CUUUUGUGAGGAUAUUAGUAGUAAAUAAAUAAUAUUACUACUGAGAAGGCACAUGAGGAUCACCCAUGUUCCUC”, the “apparent Kd” value under setting [1] was 37 nM and the “apparent Kd” value under setting [2] was found to be 302 nM.

On to “ACACAUGAGGAUCACCCAUGUAGCUGACGUCUGCGCCAGCCACAGGAUAUACGGCAACACAAACCGUAGAAGGGUGAUAAACAC”, for which the “apparent Kd” value worked out at 114 nM under setting [3] and 23 nM under setting [4].

For the sequence “UUUCAGUCAGGAUAUCGUUAAUUUAAUUGUUUGUUUUAGUUCGAGAAGGGACAUGAGGAUCACCCAUGUAAUUU”, the “apparent Kd” value reads like this: under setting [1], 33.1 nM; under setting [2], 51.3 nM.

Take “CUCUCACAGUCAGGAUAUGACGCGGAACAUGAGGAUCACCCAUGUGACGUCCCUCCAUGUACCCGUCAGAAGGGAUUAAUGGAC”: the “apparent Kd” value by setting is: under setting [1], 720 nM; under setting [2], 480 nM.

Regarding “GGCCCACAAGGAUAUACAUGAGGAUCACCCAUGUAAAUCUCAGGUAGUAUGUGGGUGUGUAGAAGGUGUUAGCC”, the “apparent Kd” value was 15.2 nM under setting [1] and 14.4 nM under setting [2].

“AUCAGCUCGUCAGGAUAUACGUCACUGCUUCAGCAGUGUGGUAAGAUCACAUGAGGAUCACCCAUGUAGAAGGGACGAGCUGAU”: the “apparent Kd” value is 14.1 nM under setting [1] and 268 nM under setting [2].

In the case of “AAUUAGUGAGGAUAUACGGGAGGGAGGGAGGGAGGGAGGGAGUAGAAGGCACAUGAGGAUCACCCAUGUAAUUA”, the “apparent Kd” value by setting is: under setting [1], 15.1 nM; under setting [2], 22.7 nM.

As for “GGACCACAUCAGGAUAUGACUAGCUUCGGCUAGUCAGAAGGGAUGACAUGAGGAUCACCCAUGUGAUCAGGUCC”, the “apparent Kd” value was 77.5 nM under setting [1] and 127 nM under setting [2].

For “GCACAUGAUACAGGAUAUGUUUUGGAUUUUAUAUGCAGUUAUUUUAUUUUGACAGAAGGGUAUACAUGAGGAUCACCCAUGUGC”, the “apparent Kd” value came to 76.3 nM under setting [1] and 48.1 nM under setting [2].

As for “UUUUUGUGAGGAUAUCAGUAGUAAAAUAAAUAAAUUACUACUGAGAAGGCACAUGAGGAUCACCCAUGUUCCUU”, the “apparent Kd” value under setting [1] is 14 nM and the “apparent Kd” value under setting [2] is 30.3 nM.

As for “GUAGCAUACCGAGGAUAUCUCAAUAAUAAACAAACAUGAGGAUCACCCAUGUGGCGAAAGCCAAGGGAGAAGGCGGAAUGCUAC”, the “apparent Kd” value stood at 43.1 nM under setting [3] and 17.6 nM under setting [4].

In the case of “UUAAAUCAUGUAGGAUAUGCAUGGCGAAGCUACGCAGAAGGACAUGAGGAUCACCCAUGUUAUAGCUACCGAAUAAGGUGGCAA”, the “apparent Kd” value under setting [2] was 224 nM.

With “GUGUAUCGCCUCGAGGAUAUCCUGUCAUGCACAUGAGGAUCACCCAUGUAAGAGCGAGUUUUUUGGGAGAAGGCGAGUUCUCGGU”, the “apparent Kd” value by setting is: under setting [3], 90.3 nM; under setting [4], 30.4 nM.

Consider “CCUAGUUGGUAAGGAUAUCCUACACUAUUCUGACCCGUGCAAGCUACAUGAGGAUCACCCAUGUAGGAGAAGGUGCGUCAACGU”, for which the “apparent Kd” value reads like this: under setting [1], 6.97 nM; under setting [2], 6.82 nM.

For “GGUACCAACACAGGAUAUGCUUUCCUUUGGGAAGCAGAAGGGUGAAAACAUGAGGAUCACCCAUGUGGUACCGGGCGUGAGCCC”, the “apparent Kd” value under setting [3] amounted to 534 nM and the “apparent Kd” value under setting [4] amounted to 39 nM.

As for “AUUAUGUUAGGAUAUGCUUAUGGUGGAUAGUCCAAUAUGAUGCAGAAGGGACAUGAGGAUCACCCAUGUACUGA”, the “apparent Kd” value reads like this: under setting [1], 24.9 nM; under setting [2], 27.3 nM.

In the case of “UAGUAUAAGGGCAUUAAACAUGAGGAUCACCCAUGUACAAUAGAGGAUAUGCAUUUCGGUUUAGAGUAGAAGGUUAGAGAAUAU”, the “apparent Kd” value was determined as 31.3 nM under setting [1] and 38.1 nM under setting [2].

For the sequence “GUUGUGUAAGGAGGAUAUGAGCUGAAACUCUUACAUGAGGAUCACCCAUGUCCGUAACUCAGGCAUCAGAAGGCCUAACGCAUU”, the “apparent Kd” value is 686 nM under setting [3] and 23 nM under setting [4].

Turning to “AUAUUUAAUGAGGAUAUCGUUGCGGGUACGUAGCGAGAAGGCAUUACAUGAGGAUCACCCAUGUAGUGUGGGUU”, the “apparent Kd” value under setting [1] was determined as 21.3 nM and the “apparent Kd” value under setting [2] came to 68.3 nM.

Take “CAGCUACCCAGUAUGGGUUUAUGUGCAGAAGGCCAGGUACAUGAGGAUCACCCAUGUAAAGAUAUGGAGGAUAUGUUAGUGAAU”: the “apparent Kd” value stood at 17.9 nM under setting [3] and 6.66 nM under setting [4].

For “UGUCGGAGCAGAGGAUAUUACAUGAGGAUCACCCAUGUAUGAACCAAUAGCUGGAAACAGCAAUGUAAGAAGGCUGCUCUGACA”, the “apparent Kd” value reads like this: under setting [1], 11.5 nM; under setting [2], 150 nM.

Regarding “UGUCGGAGCAGAGGAUAUUACAUGAGGAUCACCCAUGUAUGCACCAAUAGCUGGAAACAGCAAUGUAAGAAGGCUGCUCCGACA”, the “apparent Kd” value worked out at 5.38 nM under setting [1] and 15.2 nM under setting [2].

On to “GUGUACAGAGGAUAUGCACGAGUAGUUACGAAAGUAACUGCACAUGAGGAUCACCCAUGUAGAAGGCUGUACAC”, for which the “apparent Kd” value under setting [1] amounted to 17.9 nM and the “apparent Kd” value under setting [2] turned out to be 16.7 nM.

Consider “UGAAAUCAUGUAGGAUAUGCAUGGCGAAGCUACGCAGAAGGACAUGAGGAUCACCCAUGUUAUAGCUACCCGUUACGGUGGCAA”, for which the “apparent Kd” value worked out at 135 nM under setting [1] and 155 nM under setting [2].

For the sequence “UUUUACAUAGGAUAUAGUUUCUUUUACAUGAGGAUCACCCAUGUCUCUCCUCUCUCUCUUCUAGAAGGAUGUUUCU”, the “apparent Kd” value was 80.1 nM under setting [1] and 72 nM under setting [2].

With “UUAUAAAGUGUGAGGAUAUGCUGGUCGAUAGAUCAGCAGAAGGCACAUGAGGAUCACCCAUGUAAUAUAUUUUU”, the “apparent Kd” value under setting [1] was found to be 48 nM and the “apparent Kd” value under setting [2] is 239 nM.

Consider “UUGCGGUCAGGAUAUGCAUGGCGGGACUUGCGUCGUGGCGUGGAGAAGGGACAUGAGGAUCACCCAUGUGGAGC”, for which the “apparent Kd” value is, setting by setting: under setting [1], 54.5 nM; under setting [2], 59.9 nM.

Take “CUUUUGUGAGGAUAUCAGUAGUAAAUAAAUUAAAUUACUACUGAGAAGGCACAUGAGGAUCACCCAUGUUCCUC”: the “apparent Kd” value reads like this: under setting [1], 38.3 nM; under setting [2], 249 nM.

As to “CGGUAGGGAGGAUAUCCAAUAUAUGACAUGAGGAUCACCCAUGUUUCCACUCGUACCUCCGGAGAAGGCCCAUCCC”, the “apparent Kd” value came out at 19.7 nM under setting [1] and 20.4 nM under setting [2].

On to “AGCUAUUACGAAGGAUAUUGUGACAUGAGGAUCACCCAUGUUUUCAUGAUUAAUUGUGAUCACGUCGAGAAGGUUGUACUAACA”, for which the “apparent Kd” value came to 52.4 nM under setting [3] and 54.5 nM under setting [4].

Consider “UAAGUUGAGGAGAAGGGAGCACAUGAGGAUCACCCAUGUGGUUCUUUGUGCUCAGGAUAUCCAUGGAGCUCCGUCGCGUUCCAG”, for which the “apparent Kd” value runs as follows: under setting [1], 103 nM; under setting [2], 19.1 nM.

On to “AGCACGGGAUUGGAGGAUAUGUUGUUUGCAACAUGAGGAUCACCCAUGUCUGAGGCUGAAAAGCAGCAGAAGGCCGAUACAACCA”, for which the “apparent Kd” value came out at 347 nM under setting [3] and 71.5 nM under setting [4].

With “UGGUCGCGAGGAUAUACAUGAGGAUCACCCAUGUUUGAGCGCCAUCCGUUCGGCUCGUGUAGAAGGUGCACACA”, the “apparent Kd” value under setting [1] was 21.9 nM and the “apparent Kd” value under setting [2] was determined as 19.9 nM.

As for “UGAUAGGACAGAGGAUAUACGUCCUAGAGAUACUAGGAAAGUUUCCUCACAUGAGGAUCACCCAUGUAGAAGGCUGUCCUAUCU”, the “apparent Kd” value under setting [1] was 19 nM and the “apparent Kd” value under setting [2] stood at 472 nM.

On to “UCGAACUUUCAUGAAAUUCGCACAUGAGGAUCACCCAUGUACGAGGAUAUGUACUUAAACGGCUAACAGAAGGCGUACUGGGCA”, for which the “apparent Kd” value under setting [1] came to 105 nM and the “apparent Kd” value under setting [2] is 71.8 nM.

On to “AAUAAUAAGGAGGAUAUCGUAUCGGAAACGAUACGAGAAGGUCUAACAUGAGGAUCACCCAUGUUCCUCAAAUA”, for which the “apparent Kd” value is, setting by setting: under setting [1], 38.1 nM; under setting [2], 54.3 nM.
